Results published in ChEMBL document CHEMBL3352498, “Membrane active phenylalanine conjugated lipophilic norspermidine derivatives with selective antibacterial activity” (J Med Chem, 2014).
≈ marks a conversion by molar mass, not a printed value. Calls of active or inactive are those of the source. The calls are words filed in the database; no cut-off is given here.

Assays:
[1] = tested on: Staphylococcus aureus; experiment: Antimicrobial activity against Staphylococcus aureus MTCC 737 after 24 hrs by broth microdilution method; format: functional
Summary of the method: (§1)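 Broth microdilution per CLSI: 6 h cultures (37 °C) diluted to ~10^5 CFU/mL; 2-fold serial dilutions in sterile water added to bacteria; 24 h at 37 °C; OD600 read. Triplicates, experiment done at least twice; mean OD vs concentration fitted sigmoidally, MIC taken where OD matched the no-bacteria control. E. coli grown in LB broth, S. aureus in yeast–dextrose broth.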

[2] = tested on: Staphylococcus aureus; experiment: Antimicrobial activity against methicillin-resistant Staphylococcus aureus ATCC 33591 after 24 hrs by broth microdilution method; format: functional
Summary of the method: (§2)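 Broth microdilution per CLSI, 24 h at 37 °C. Inoculum is a 6 h 37 °C culture diluted to ~10^5 CFU/mL (yeast–dextrose broth for MRSA and K. pneumoniae). 50 μL of 2-fold dilutions in water plus 150 μL bacteria. Read by OD600, triplicates, run at least twice. MIC is taken from a sigmoidal fit as the point where OD equals the bacteria-free control.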

[3] = tested on: Enterococcus faecium; experiment: Antimicrobial activity against Enterococcus faecium ATCC 19634 after 24 hrs by broth microdilution method; format: functional
[4] = tested on: Enterococcus faecium; experiment: Antimicrobial activity against vancomycin-resistant Enterococcus faecium ATCC 51559 after 24 hrs by broth microdilution method; format: functional; summary of the method: as §2
[5] = tested on: Escherichia coli; experiment: Antimicrobial activity against Escherichia coli MTCC 443 after 24 hrs by broth microdilution method; format: functional; summary of the method: as §1
[6] = tested on: Klebsiella pneumoniae; experiment: Antimicrobial activity against beta-lactam-resistant Klebsiella pneumoniae ATCC 700603 after 24 hrs by broth microdilution method; format: functional; summary of the method: as §2
[7] = Hemolytic activity in human erythrocytes after 1 hr by spectrophotometry; format: ADME, cell-based, Erythrocyte
Summary of the method: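 Fresh heparinised human erythrocytes suspended to 5 vol % in PBS pH 7.4, mixed with serially diluted compound, 1 h at 37 °C; no-compound and 1 vol % Triton X-100 controls. Supernatant A540 after centrifugation gave % hemolysis; triplicates averaged, sigmoidal fit gave HC50.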

[8] = Critical micelle concentration of the compound; format: ADME
Summary of the method: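 Static light scattering at 90° (excitation and emission 400 nm) on compound dissolved at 500 μg/mL in yeast–dextrose broth at room temperature, measured over successive dilutions; cmc taken from the inflection point where intensity rises steeply then falls after a local maximum.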

[9] = tested on: Staphylococcus aureus; experiment: Ratio of MIC for Staphylococcus aureus MTCC 737 after 4 hrs in presence of 50% human serum to MIC for Staphylococcus aureus MTCC 737 after 4 hrs; format: functional
Summary of the method: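 Compound mixed 1:1 with human serum (50% serum) and held at 37 °C; at 0, 2 and 4 h the mixture was serially 2-fold diluted in 0.9% saline. Activity against S. aureus then tested in triplicate by the standard broth microdilution MIC protocol.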

[10] = tested on: Staphylococcus aureus; experiment: Antimicrobial activity against Staphylococcus aureus MTCC 737 after 2 hrs by broth microdilution method in presence of 50% human plasma; format: functional, organism-based
Summary of the method: (§3)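 Compound mixed 1:1 with fresh human plasma (50% plasma) and held at 37 °C; at 0, 2, 4, 6, 12 and 24 h aliquots were diluted 2-fold in 0.9% saline.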

[11] = tested on: Staphylococcus aureus; experiment: Antimicrobial activity against Staphylococcus aureus MTCC 737 after 4 hrs by broth microdilution method in presence of 50% human plasma; format: functional, organism-based; summary of the method: as §3
[12] = tested on: Staphylococcus aureus; experiment: Antimicrobial activity against Staphylococcus aureus MTCC 737 at sub-MIC measured after 20 passages by broth microdilution method; format: functional, organism-based
[13] = tested on: Escherichia coli; experiment: Antimicrobial activity against Escherichia coli MTCC 443 at sub-MIC measured after 30 passages by broth microdilution method; format: functional, organism-based
[14] = tested on: Staphylococcus aureus; experiment: Antimicrobial activity against Staphylococcus aureus MTCC 737 assessed as increase in MIC measured after 20 passages by broth microdilution method relative to control; format: functional
[15] = tested on: Escherichia coli; experiment: Antimicrobial activity against Escherichia coli MTCC 443 assessed as increase in MIC measured after 30 passages by broth microdilution method relative to control; format: functional
[16] = tested on: Staphylococcus aureus; experiment: Antimicrobial activity against Staphylococcus aureus MTCC 737 assessed as membrane permeabilization at 12 times MIC by propidium iodide staining method; format: functional, organism-based
[17] = tested on: Escherichia coli; experiment: Antimicrobial activity against Escherichia coli MTCC 443 assessed as membrane permeabilization at 12 times MIC by propidium iodide staining method; format: functional, organism-based
[18] = tested on: Staphylococcus aureus; experiment: Antimicrobial activity against Staphylococcus aureus MTCC 737 assessed as membrane depolarization at 12 times MIC using DiSC3 by fluorescence spectroscopy; format: functional, organism-based
Summary of the method: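 Mid-log S. aureus washed and resuspended in 5 mM HEPES, 5 mM glucose, 100 mM KCl (1:1:1); 2 μM DiSC3(5) added, 20 min preincubation.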

[19] = tested on: Staphylococcus aureus; experiment: Antimicrobial activity against Staphylococcus aureus MTCC 737 assessed as leakage of K+ at 12 times MIC using PBFI-AM by fluorescence spectroscopy; format: functional, organism-based
[20] = tested on: Escherichia coli; experiment: Antimicrobial activity against Escherichia coli MTCC 443 assessed as leakage of K+ at 12 times MIC using PBFI-AM by fluorescence spectroscopy; format: functional, organism-based
[21] = tested on: Staphylococcus aureus; experiment: Bactericidal activity against Staphylococcus aureus MTCC 737 assessed as log reduction in CFU/ml at 6 times MIC by time-kill assay relative to control; format: functional
[22] = tested on: Staphylococcus aureus; experiment: Bactericidal activity against Staphylococcus aureus MTCC 737 assessed as log reduction in CFU/ml at 6 times MIC at 15 mins by time-kill assay relative to control; format: functional
[23] = Cytotoxicity against mouse RAW264.7 cells at 16 ug/ml after 1 hr by MTT assay; format: cell-based; details: raw264.7, 1 h
Summary of the method: (§4)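 RAW 264.7 cells grown in DMEM with 10% FBS to ~70–80% confluency, exposed to serially diluted compound 1 h at 37 °C, 5% CO2; untreated and Triton X-100 controls. MTT (5 mg/mL) 4 h, formazan dissolved in DMSO, OD 570 nm; viability normalised to controls, triplicates, sigmoidal fit for 50% viability.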

[24] = Cytotoxicity against mouse RAW264.7 cells after 1 hr by MTT assay; format: cell-based; details: raw264.7, 1 h; summary of the method: as §4
[25] = tested on: Staphylococcus aureus; experiment: Ratio of MIC for Staphylococcus aureus MTCC 737 after 2 hrs in presence of 50% human plasma to MIC for Staphylococcus aureus MTCC 737 after 2 hrs; format: functional; summary of the method: as §3
[26] = tested on: Staphylococcus aureus; experiment: Ratio of MIC for Staphylococcus aureus MTCC 737 after 4 hrs in presence of 50% human plasma to MIC for Staphylococcus aureus MTCC 737 after 4 hrs; format: functional; summary of the method: as §3

| Compound | MIC ([1]; MTCC 737, 24 h) [µg/mL] | MIC ([2]; ATCC 33591, 24 h) [µg/mL] | MIC ([3]; ATCC 19634, 24 h) [µg/mL] | MIC ([4]; ATCC 51559, 24 h) [µg/mL] | MIC ([5]; MTCC 443, 24 h) [µg/mL] | MIC ([6]; ATCC 700603, 24 h) [µg/mL] | HC50 at 1 h [7] [µg/mL] | further results |
| --- | --- | --- | --- | --- | --- | --- | --- | --- |
| CN[C@H](CC(C)C)C(=O)N[C@H]1C(=O)N[C@@H](CC(N)=O)C(=O)N[C@H]2C(=O)N[C@H]3C(=O)N[C@H](C(=O)N[C@H](C(=O)O)c4cc(O)cc(O)c4-c4cc3ccc4O)[C@H](O)c3ccc(c(Cl)c3)Oc3cc2cc(c3O[C@@H]2O[C@H](CO)[C@@H](O)[C@H](O)[C@H]2O[C@H]2C[C@](C)(N)[C@H](O)[C@H](C)O2)Oc2ccc(cc2Cl)[C@H]1O [VANCOMYCIN] | 0.8 (≈ 0.552 µM) | 0.8 (≈ 0.552 µM) | 0.8 (≈ 0.552 µM) | > 1000 |  |  |  |  |
| CCCCCCCCCCCC(=O)N(CCCN)CCCN.O=C(O)C(F)(F)F.O=C(O)C(F)(F)F | 45 | 53 | 62 | 57 | 108 | 163 | 107 |  |
| N[C@@H](Cc1ccccc1)C(=O)NCCCN(CCCNC(=O)[C@@H](N)Cc1ccccc1)C(=O)[C@@H](N)Cc1ccccc1.O=C(O)C(F)(F)F.O=C(O)C(F)(F)F.O=C(O)C(F)(F)F | > 250 |  | > 250 | > 250 | > 250 | > 250 |  |  |
| CCCCCCCCCCCCCCCC(=O)N(CCCNC(=O)[C@@H](N)Cc1ccccc1)CCCNC(=O)[C@@H](N)Cc1ccccc1.O=C(O)C(F)(F)F.O=C(O)C(F)(F)F | 9 | 4.6 | 7.6 | 2.7 | 227 | 62 | 74 |  |
| N[C@@H](Cc1ccccc1)C(=O)NCCCN(CCCNC(=O)[C@@H](N)Cc1ccccc1)C(=O)Cc1cccc2ccccc12.O=C(O)C(F)(F)F.O=C(O)C(F)(F)F | > 250 |  | > 250 | > 250 | > 250 | > 250 |  |  |
| CCCCCCCCCC(=O)N(CCCN)CCCN.O=C(O)C(F)(F)F.O=C(O)C(F)(F)F | 240 | 137 | > 250 | 250 | 231 | > 250 | > 500 |  |
| CCCCCCCCCCCCCCCCCC(=O)N(CCCNC(=O)[C@@H](N)Cc1ccccc1)CCCNC(=O)[C@@H](N)Cc1ccccc1.O=C(O)C(F)(F)F.O=C(O)C(F)(F)F | 11 | 5.2 | 10 | 2.9 | 248 | 87 | 65 | CMC [8]: 20 µg/mL |
| CCCCCCCCCCCCCC(=O)N(CCCNC(=O)[C@@H](N)Cc1ccccc1)CCCNC(=O)[C@@H](N)Cc1ccccc1.O=C(O)C(F)(F)F.O=C(O)C(F)(F)F | 6 | 4.1 | 4.5 | 2.4 | 14 | 16 | 124 |  |
| COLISTIN |  |  |  |  |  |  |  | MIC [1]: 25 µg/mL; MIC [2]: 68 µg/mL; MIC [3]: > 250 µg/mL; MIC [5]: 0.5 µg/mL; MIC [4]: > 250 µg/mL; MIC [6]: 1.5 µg/mL |
| CCCCCCCCCC(=O)N(CCCNC(=O)[C@@H](N)Cc1ccccc1)CCCNC(=O)[C@@H](N)Cc1ccccc1.O=C(O)C(F)(F)F.O=C(O)C(F)(F)F | 15 | 20 | 29 | 14 | 19 | 57 | 187 | CMC [8]: 156 µg/mL |
| CCCCCCCCCCCC(=O)N(CCCNC(=O)[C@H](N)Cc1ccccc1)CCCNC(=O)[C@H](N)Cc1ccccc1.O=C(O)C(F)(F)F.O=C(O)C(F)(F)F | 3.5 | 4.2 | 2.8 | 2.4 | 10 | 6.5 | 209 | fold change (FC) [9]: 2; Activity [10]: Active; Activity [11]: Active; Activity [12]: Active; Activity [13]: Active; fold change (FC) [14]: 800; fold change (FC) [15]: 250; Activity [16]: Active; Activity [17]: Active; Activity [18]: Active; Activity [19]: Active; Activity [20]: Active; CMC [8]: 40 µg/mL; FC [21]: 3; FC [22]: 3; Activity [23]: Non-toxic; Activity [24]: Non-toxic |
| CCCCCCCCCCCCCC(=O)N(CCCN)CCCN.O=C(O)C(F)(F)F.O=C(O)C(F)(F)F | 18 | 15 | 27 | 23 | 28 | 47 | 72 |  |
| CCCCCCCCCCCCCCCC(=O)N(CCCN)CCCN.O=C(O)C(F)(F)F.O=C(O)C(F)(F)F | 12 | 11 | 2.8 | 2.4 | 14 | 65 | 52 |  |
| N[C@@H](Cc1ccccc1)C(=O)NCCCNCCCNC(=O)[C@@H](N)Cc1ccccc1.O=C(O)C(F)(F)F.O=C(O)C(F)(F)F.O=C(O)C(F)(F)F | > 250 |  | > 250 | > 250 | > 250 | > 250 |  |  |
| CCCCCCCCCCCC(=O)N(CCCNC(=O)[C@@H](N)Cc1ccccc1)CCCNC(=O)[C@@H](N)Cc1ccccc1.O=C(O)C(F)(F)F.O=C(O)C(F)(F)F | 3.6 | 3.3 | 4 | 2.3 | 10 | 8 | 171 | Activity [16]: Active; Activity [17]: Active; Activity [18]: Active; Activity [19]: Active; Activity [20]: Active; CMC [8]: 40 µg/mL; FC [21]: 3; fold change (FC) [25]: 2; fold change (FC) [26]: 4 |
| CCCCCCCCCCCCCCCCCC(=O)N(CCCN)CCCN.O=C(O)C(F)(F)F.O=C(O)C(F)(F)F | 21 | 19 | 21 | 11 | 26 | 106 | 42 |  |
